According to ChEMBL document CHEMBL1148918, “New pseudopterosin and seco-pseudopterosin diterpene glycosides from two Colombian isolates of Pseudopterogorgia elisabethae and their diverse biological activities” (J Nat Prod, 2004):
≈ marks a conversion by molar mass, not a printed value.

test system: not listed separately; test: (§1) Antiinflammatory activity in LPS-stimulated rat neonatal microglia assessed as inhibition of PMA-induced superoxide anion production preincubated 15 mins prior to PMA challenge; type: functional, cell-based; settings: not given
Method in brief: (§2)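 Neonatal rat microglia, 2 × 10^5 cells/well, primed 17 h with LPS (0.3 ng/mL) in DMEM + 10% FBS + penicillin/streptomycin at 35.9 °C, 5% CO2. Cells washed with warm HBSS, given compound (0.01-10 µM) or DMSO vehicle for 15 min, then PMA (1 µM). Triplicate wells, two independent experiments.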

Structure (SMILES)	IC50
CC(=O)O[C@@H]1CO[C@H](Oc2c(C)cc3c(c2O)[C@@H](C)CC[C@@H]3[C@@H](C)CCC=C(C)C)[C@@H](O)[C@@H]1O	> 10 µM
CC(=O)O[C@H]1[C@H](O)[C@H](Oc2c(C)c3c4c(c2O)[C@@H](C)CC[C@@H]4[C@@H](C)C[C@H]3C=C(C)C)O[C@@H](C)[C@H]1O [PSEUDOPTEROSIN Q]	11.2 µM
CC(=O)O[C@H]1[C@H](O)[C@@H](Oc2c(C)c3c4c(c2O)[C@@H](C)CC[C@@H]4[C@@H](C)C[C@H]3C=C(C)C)OC[C@H]1OC(C)=O [PSEUDOPTEROSIN W]	> 10 µM
CC(=O)O[C@@H]1CO[C@H](Oc2c(C)c3c4c(c2O)[C@@H](C)CC[C@@H]4[C@@H](C)C[C@H]3C=C(C)C)[C@@H](O)[C@@H]1O [PSEUDOPTEROSIN U]	14.7 µM

test system: Microglia; test: as §1; type: functional, cell-based; settings: not given; method in brief: as §2

Structure (SMILES)	Activity
CC(=O)O[C@@H]1CO[C@H](Oc2c(C)cc3c(c2O)[C@@H](C)CC[C@@H]3[C@@H](C)CCC=C(C)C)[C@@H](O)[C@@H]1O	Dose-dependent effect
CC(=O)O[C@H]1[C@H](O)[C@H](Oc2c(C)c3c4c(c2O)[C@@H](C)CC[C@@H]4[C@@H](C)C[C@H]3C=C(C)C)O[C@@H](C)[C@H]1O [PSEUDOPTEROSIN Q]	Dose-dependent effect
CC(=O)O[C@H]1[C@H](O)[C@@H](Oc2c(C)c3c4c(c2O)[C@@H](C)CC[C@@H]4[C@@H](C)C[C@H]3C=C(C)C)OC[C@H]1OC(C)=O [PSEUDOPTEROSIN W]	Dose-dependent effect
CC(=O)O[C@@H]1CO[C@H](Oc2c(C)c3c4c(c2O)[C@@H](C)CC[C@@H]4[C@@H](C)C[C@H]3C=C(C)C)[C@@H](O)[C@@H]1O [PSEUDOPTEROSIN U]	Dose-dependent effect

test system: Mycobacterium tuberculosis; test: Antimycobacterial activity against Mycobacterium tuberculosis H37Rv at 6.25 ug/mL; type: functional; settings: not given

Structure (SMILES)	inhibition at 6.25 µg/mL
CC(=O)O[C@@H]1CO[C@H](Oc2c(C)cc3c(c2O)[C@@H](C)CC[C@@H]3[C@@H](C)CCC=C(C)C)[C@@H](O)[C@@H]1O	25%
CC(=O)O[C@H]1[C@H](O)[C@H](Oc2c(C)c3c4c(c2O)[C@@H](C)CC[C@@H]4[C@@H](C)C[C@H]3C=C(C)C)O[C@@H](C)[C@H]1O [PSEUDOPTEROSIN Q]	37%
CC(=O)O[C@@H]1CO[C@H](Oc2c(C)c3c4c(c2O)[C@@H](C)CC[C@@H]4[C@@H](C)C[C@H]3C=C(C)C)[C@@H](O)[C@@H]1O [PSEUDOPTEROSIN U]	43%

test system: not listed separately; test: (§3) Antiinflammatory activity in LPS-stimulated rat neonatal microglia assessed as drug level causing 50% PMA-induced LDH release preincubated 15 mins prior to PMA challenge by spectrophotometry; type: functional; settings: not given; method in brief: as §2

Structure (SMILES)	Activity
CC(=O)O[C@@H]1CO[C@H](Oc2c(C)cc3c(c2O)[C@@H](C)CC[C@@H]3[C@@H](C)CCC=C(C)C)[C@@H](O)[C@@H]1O	3.6 µM
CC(=O)O[C@H]1[C@H](O)[C@H](Oc2c(C)c3c4c(c2O)[C@@H](C)CC[C@@H]4[C@@H](C)C[C@H]3C=C(C)C)O[C@@H](C)[C@H]1O [PSEUDOPTEROSIN Q]	3.4 µM
CC(=O)O[C@H]1[C@H](O)[C@@H](Oc2c(C)c3c4c(c2O)[C@@H](C)CC[C@@H]4[C@@H](C)C[C@H]3C=C(C)C)OC[C@H]1OC(C)=O [PSEUDOPTEROSIN W]	10 µM
CC(=O)O[C@@H]1CO[C@H](Oc2c(C)c3c4c(c2O)[C@@H](C)CC[C@@H]4[C@@H](C)C[C@H]3C=C(C)C)[C@@H](O)[C@@H]1O [PSEUDOPTEROSIN U]	0.7 µM

test system: Microglia; test: as §3; type: functional; settings: not given; method in brief: as §2

Structure (SMILES)	Activity
CC(=O)O[C@@H]1CO[C@H](Oc2c(C)cc3c(c2O)[C@@H](C)CC[C@@H]3[C@@H](C)CCC=C(C)C)[C@@H](O)[C@@H]1O	Dose-dependent effect
CC(=O)O[C@H]1[C@H](O)[C@H](Oc2c(C)c3c4c(c2O)[C@@H](C)CC[C@@H]4[C@@H](C)C[C@H]3C=C(C)C)O[C@@H](C)[C@H]1O [PSEUDOPTEROSIN Q]	Dose-dependent effect
CC(=O)O[C@H]1[C@H](O)[C@@H](Oc2c(C)c3c4c(c2O)[C@@H](C)CC[C@@H]4[C@@H](C)C[C@H]3C=C(C)C)OC[C@H]1OC(C)=O [PSEUDOPTEROSIN W]	Dose-dependent effect
CC(=O)O[C@@H]1CO[C@H](Oc2c(C)c3c4c(c2O)[C@@H](C)CC[C@@H]4[C@@H](C)C[C@H]3C=C(C)C)[C@@H](O)[C@@H]1O [PSEUDOPTEROSIN U]	Dose-dependent effect

test system: Human alphaherpesvirus 1; test: Antiviral activity against HSV1; type: functional, organism-based; settings: not given

Structure (SMILES)	EC50
Nc1nc2c(ncn2COCCO)c(=O)[nH]1 [ACYCLOVIR]	0.95 µM

test system: SF-268; test: Cytotoxicity against human SF268 cells relative to control; type: functional; parameters: concentration or dose not given beside the values; settings: not given
Method in brief: (§4)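 One-dose primary screen on a three-line panel (MCF-7, NCI-H460, SF268). Growth of treated cells given as percent of untreated controls.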

Structure (SMILES)	Activity
CC(=O)O[C@H]1[C@H](O)[C@H](Oc2c(C)c3c4c(c2O)[C@@H](C)CC[C@@H]4[C@@H](C)C[C@H]3C=C(C)C)O[C@@H](C)[C@H]1O [PSEUDOPTEROSIN Q]	107%
CC(=O)O[C@H]1[C@H](O)[C@@H](Oc2c(C)c3c4c(c2O)[C@@H](C)CC[C@@H]4[C@@H](C)C[C@H]3C=C(C)C)OC[C@H]1OC(C)=O [PSEUDOPTEROSIN W]	0%
CC(=O)O[C@@H]1CO[C@H](Oc2c(C)c3c4c(c2O)[C@@H](C)CC[C@@H]4[C@@H](C)C[C@H]3C=C(C)C)[C@@H](O)[C@@H]1O [PSEUDOPTEROSIN U]	0%

test system: not listed separately; test: Cytotoxicity against human NCI60 cells; type: functional; settings: not given

Structure (SMILES)	GI50
CC(=O)O[C@@H]1CO[C@H](Oc2c(C)c3c4c(c2O)[C@@H](C)CC[C@@H]4[C@@H](C)C[C@H]3C=C(C)C)[C@@H](O)[C@@H]1O [PSEUDOPTEROSIN U]	20 µM

test system: NCI-H460; test: Cytotoxicity against human NCI-H460 cells relative to control; type: functional; parameters: concentration or dose not given beside the values; settings: not given; method in brief: as §4

Structure (SMILES)	Activity
CC(=O)O[C@H]1[C@H](O)[C@H](Oc2c(C)c3c4c(c2O)[C@@H](C)CC[C@@H]4[C@@H](C)C[C@H]3C=C(C)C)O[C@@H](C)[C@H]1O [PSEUDOPTEROSIN Q]	101%
CC(=O)O[C@H]1[C@H](O)[C@@H](Oc2c(C)c3c4c(c2O)[C@@H](C)CC[C@@H]4[C@@H](C)C[C@H]3C=C(C)C)OC[C@H]1OC(C)=O [PSEUDOPTEROSIN W]	0%
CC(=O)O[C@@H]1CO[C@H](Oc2c(C)c3c4c(c2O)[C@@H](C)CC[C@@H]4[C@@H](C)C[C@H]3C=C(C)C)[C@@H](O)[C@@H]1O [PSEUDOPTEROSIN U]	0%

test system: Human alphaherpesvirus 2; test: Antiviral activity against HSV2; type: functional, organism-based; settings: not given

Structure (SMILES)	EC50
Nc1nc2c(ncn2COCCO)c(=O)[nH]1 [ACYCLOVIR]	0.95 µM

test system: MCF7; test: Cytotoxicity against human MCF7 cells relative to control; type: functional; parameters: concentration or dose not given beside the values; settings: not given; method in brief: as §4

Structure (SMILES)	Activity
CC(=O)O[C@H]1[C@H](O)[C@H](Oc2c(C)c3c4c(c2O)[C@@H](C)CC[C@@H]4[C@@H](C)C[C@H]3C=C(C)C)O[C@@H](C)[C@H]1O [PSEUDOPTEROSIN Q]	103%
CC(=O)O[C@H]1[C@H](O)[C@@H](Oc2c(C)c3c4c(c2O)[C@@H](C)CC[C@@H]4[C@@H](C)C[C@H]3C=C(C)C)OC[C@H]1OC(C)=O [PSEUDOPTEROSIN W]	0%
CC(=O)O[C@@H]1CO[C@H](Oc2c(C)c3c4c(c2O)[C@@H](C)CC[C@@H]4[C@@H](C)C[C@H]3C=C(C)C)[C@@H](O)[C@@H]1O [PSEUDOPTEROSIN U]	0%

test system: not listed separately; test: (§5) Antiinflammatory activity in LPS-stimulated rat neonatal microglia assessed as inhibition of PMA-induced TXB2 production preincubated 15 mins prior to PMA challenge; type: functional, cell-based; settings: not given; method in brief: as §2

Structure (SMILES)	IC50
CC(=O)O[C@@H]1CO[C@H](Oc2c(C)cc3c(c2O)[C@@H](C)CC[C@@H]3[C@@H](C)CCC=C(C)C)[C@@H](O)[C@@H]1O	> 10 µM
CC(=O)O[C@H]1[C@H](O)[C@H](Oc2c(C)c3c4c(c2O)[C@@H](C)CC[C@@H]4[C@@H](C)C[C@H]3C=C(C)C)O[C@@H](C)[C@H]1O [PSEUDOPTEROSIN Q]	4.7 µM
CC(=O)O[C@H]1[C@H](O)[C@@H](Oc2c(C)c3c4c(c2O)[C@@H](C)CC[C@@H]4[C@@H](C)C[C@H]3C=C(C)C)OC[C@H]1OC(C)=O [PSEUDOPTEROSIN W]	> 10 µM
CC(=O)O[C@@H]1CO[C@H](Oc2c(C)c3c4c(c2O)[C@@H](C)CC[C@@H]4[C@@H](C)C[C@H]3C=C(C)C)[C@@H](O)[C@@H]1O [PSEUDOPTEROSIN U]	> 10 µM

test system: Microglia; test: as §5; type: functional, cell-based; settings: not given; method in brief: as §2

Structure (SMILES)	Activity
CC(=O)O[C@@H]1CO[C@H](Oc2c(C)cc3c(c2O)[C@@H](C)CC[C@@H]3[C@@H](C)CCC=C(C)C)[C@@H](O)[C@@H]1O	Dose-dependent effect
CC(=O)O[C@H]1[C@H](O)[C@H](Oc2c(C)c3c4c(c2O)[C@@H](C)CC[C@@H]4[C@@H](C)C[C@H]3C=C(C)C)O[C@@H](C)[C@H]1O [PSEUDOPTEROSIN Q]	Dose-dependent effect
CC(=O)O[C@H]1[C@H](O)[C@@H](Oc2c(C)c3c4c(c2O)[C@@H](C)CC[C@@H]4[C@@H](C)C[C@H]3C=C(C)C)OC[C@H]1OC(C)=O [PSEUDOPTEROSIN W]	Dose-dependent effect
CC(=O)O[C@@H]1CO[C@H](Oc2c(C)c3c4c(c2O)[C@@H](C)CC[C@@H]4[C@@H](C)C[C@H]3C=C(C)C)[C@@H](O)[C@@H]1O [PSEUDOPTEROSIN U]	Dose-dependent effect

test system: Plasmodium falciparum; test: Antimalarial activity against chloroquine-resistant Plasmodium falciparum W2 after 48 hrs by fluorimetry; type: functional, organism-based; settings: W2, 48 h

Structure (SMILES)	IC50
CC(=O)O[C@H]1[C@H](O)[C@H](Oc2c(C)c3c4c(c2O)[C@@H](C)CC[C@@H]4[C@@H](C)C[C@H]3C=C(C)C)O[C@@H](C)[C@H]1O [PSEUDOPTEROSIN Q]	15 µg/mL (≈ 30.7 µM)
CC(=O)O[C@@H]1CO[C@H](Oc2c(C)c3c4c(c2O)[C@@H](C)CC[C@@H]4[C@@H](C)C[C@H]3C=C(C)C)[C@@H](O)[C@@H]1O [PSEUDOPTEROSIN U]	19 µg/mL (≈ 40 µM)
